In ChEMBL document CHEMBL1138578, “Synthesis and antibacterial activity of nitroaryl thiadiazole-gatifloxacin hybrids” (Eur J Med Chem, 2009):
In brackets after ≈: the same amount, converted by molar mass.

Test system: Staphylococcus aureus
Test: Antibacterial activity against Staphylococcus aureus ATCC 25923 after 18 hrs by conventional agar dilution method
Type: functional
Settings: ATCC 25923, 18 h
Summary of the method: (§1)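 Twofold dilutions in DMSO (1 mL) mixed into molten Mueller–Hinton agar (19 mL) at 50 °C. Inocula adjusted at 600 nm to about 0.5 McFarland (1.5 × 10⁸ CFU/mL), then diluted in 0.85% saline to 10⁷ CFU/mL. Plates spot-inoculated at 10⁴ CFU/spot and incubated 35–37 °C for 18 h. MIC is the lowest concentration giving no visible growth. DMSO-only control plates included.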
In the case of `COc1c(N2CCNC(C)C2)c(F)cc2c(=O)c(C(=O)O)cn(C3CC3)c12` (centres undefined) [GATIFLOXACIN], the MIC is reported as 0.25 µg/mL (≈ 0.666 µM).
In the case of `COc1c(N2CCN(c3nnc(-c4ccc([N+](=O)[O-])s4)s3)C(C)C2)c(F)cc2c(=O)c(C(=O)O)cn(C3CC3)c12` (centres undefined), the MIC is reported as 0.5 µg/mL (≈ 0.852 µM).
`COc1c(N2CCN(c3nnc(-c4ccccc4[N+](=O)[O-])s3)C(C)C2)c(F)cc2c(=O)c(C(=O)O)cn(C3CC3)c12` (centres undefined) gave an MIC of 32 µg/mL (≈ 55.1 µM).

Test system: Staphylococcus epidermidis
Test: Antibacterial activity against Staphylococcus epidermidis ATCC 4940 after 18 hrs by conventional agar dilution method
Type: functional
Settings: ATCC 4940, 18 h
Summary of the method: as §1
For `COc1c(N2CCNC(C)C2)c(F)cc2c(=O)c(C(=O)O)cn(C3CC3)c12` (centres undefined) [GATIFLOXACIN], the MIC was 0.0625 µg/mL (≈ 0.166 µM).
For `COc1c(N2CCN(c3nnc(-c4ccc([N+](=O)[O-])s4)s3)C(C)C2)c(F)cc2c(=O)c(C(=O)O)cn(C3CC3)c12` (centres undefined), the MIC was 0.125 µg/mL (≈ 0.213 µM).
In the case of `COc1c(N2CCN(c3nnc(-c4ccccc4[N+](=O)[O-])s3)C(C)C2)c(F)cc2c(=O)c(C(=O)O)cn(C3CC3)c12` (centres undefined), the MIC is reported as 0.0625 µg/mL (≈ 0.108 µM).

Test system: Streptococcus pneumoniae
Test: Antibacterial activity against Streptococcus pneumoniae ATCC 1240 after 18 hrs by conventional agar dilution method
Type: functional
Settings: ATCC 1240, 18 h
Summary of the method: as §1
In the case of `COc1c(N2CCNC(C)C2)c(F)cc2c(=O)c(C(=O)O)cn(C3CC3)c12` (centres undefined) [GATIFLOXACIN], the MIC is reported as 0.25 µg/mL (≈ 0.666 µM).
In the case of `COc1c(N2CCN(c3nnc(-c4ccc([N+](=O)[O-])s4)s3)C(C)C2)c(F)cc2c(=O)c(C(=O)O)cn(C3CC3)c12` (centres undefined), the MIC is reported as 0.25 µg/mL (≈ 0.426 µM).
With `COc1c(N2CCN(c3nnc(-c4ccccc4[N+](=O)[O-])s3)C(C)C2)c(F)cc2c(=O)c(C(=O)O)cn(C3CC3)c12` (centres undefined) the MIC was 0.25 µg/mL (≈ 0.431 µM).

Test system: Bacillus subtilis
Test: Antibacterial activity against Bacillus subtilis ATCC 6051 after 18 hrs by conventional agar dilution method
Type: functional
Settings: ATCC 6051, 18 h
Summary of the method: as §1
`COc1c(N2CCNC(C)C2)c(F)cc2c(=O)c(C(=O)O)cn(C3CC3)c12` (centres undefined) [GATIFLOXACIN] gave an MIC of 0.5 µg/mL (≈ 1.33 µM).
In the case of `COc1c(N2CCN(c3nnc(-c4ccc([N+](=O)[O-])s4)s3)C(C)C2)c(F)cc2c(=O)c(C(=O)O)cn(C3CC3)c12` (centres undefined), the MIC is reported as 0.5 µg/mL (≈ 0.852 µM).
Work on `COc1c(N2CCN(c3nnc(-c4ccccc4[N+](=O)[O-])s3)C(C)C2)c(F)cc2c(=O)c(C(=O)O)cn(C3CC3)c12` (centres undefined) yielded an MIC of 0.0625 µg/mL (≈ 0.108 µM).

Test system: Enterococcus faecalis
Test: Antibacterial activity against Enterococcus faecalis NCTC 6013 after 18 hrs by conventional agar dilution method
Type: functional
Settings: NCTC 6013, 18 h
Summary of the method: as §1
`COc1c(N2CCNC(C)C2)c(F)cc2c(=O)c(C(=O)O)cn(C3CC3)c12` (centres undefined) [GATIFLOXACIN] gave an MIC of 0.5 µg/mL (≈ 1.33 µM).
With `COc1c(N2CCN(c3nnc(-c4ccc([N+](=O)[O-])s4)s3)C(C)C2)c(F)cc2c(=O)c(C(=O)O)cn(C3CC3)c12` (centres undefined) the MIC was 2 µg/mL (≈ 3.41 µM).
`COc1c(N2CCN(c3nnc(-c4ccccc4[N+](=O)[O-])s3)C(C)C2)c(F)cc2c(=O)c(C(=O)O)cn(C3CC3)c12` (centres undefined) showed an MIC of 2 µg/mL (≈ 3.44 µM).

Test system: Micrococcus luteus
Test: Antibacterial activity against Micrococcus luteus ATCC 1110 after 18 hrs by conventional agar dilution method
Type: functional
Settings: ATCC 1110, 18 h
Summary of the method: as §1
Work on `COc1c(N2CCNC(C)C2)c(F)cc2c(=O)c(C(=O)O)cn(C3CC3)c12` (centres undefined) [GATIFLOXACIN] yielded an MIC of 1 µg/mL (≈ 2.66 µM).
In the case of `COc1c(N2CCN(c3nnc(-c4ccc([N+](=O)[O-])s4)s3)C(C)C2)c(F)cc2c(=O)c(C(=O)O)cn(C3CC3)c12` (centres undefined), the MIC is reported as 4 µg/mL (≈ 6.82 µM).
In the case of `COc1c(N2CCN(c3nnc(-c4ccccc4[N+](=O)[O-])s3)C(C)C2)c(F)cc2c(=O)c(C(=O)O)cn(C3CC3)c12` (centres undefined), the MIC is reported as 0.5 µg/mL (≈ 0.861 µM).

Test system: Escherichia coli
Test: Antibacterial activity against Escherichia coli ATCC 25922 after 18 hrs by conventional agar dilution method
Type: functional
Settings: ATCC 25922, 18 h
Summary of the method: as §1
In the case of `COc1c(N2CCNC(C)C2)c(F)cc2c(=O)c(C(=O)O)cn(C3CC3)c12` (centres undefined) [GATIFLOXACIN], the MIC is reported as 1 µg/mL (≈ 2.66 µM).
For `COc1c(N2CCN(c3nnc(-c4ccc([N+](=O)[O-])s4)s3)C(C)C2)c(F)cc2c(=O)c(C(=O)O)cn(C3CC3)c12` (centres undefined), the MIC was 32 µg/mL (≈ 54.5 µM).
For `COc1c(N2CCN(c3nnc(-c4ccccc4[N+](=O)[O-])s3)C(C)C2)c(F)cc2c(=O)c(C(=O)O)cn(C3CC3)c12` (centres undefined), the MIC was 16 µg/mL (≈ 27.6 µM).

Test system: Salmonella enterica subsp. enterica serovar Typhi str. CT18
Test: Antibacterial activity against Salmonella typhi ATCC 19430 after 18 hrs by conventional agar dilution method
Type: functional
Settings: ATCC 19430, 18 h
Summary of the method: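 Twofold dilutions in DMSO mixed into molten Mueller–Hinton agar at 50 °C. Inoculum adjusted at 600 nm to about 0.5 McFarland (1.5 ×10⁸ CFU/mL), then diluted in 0.85% saline to 10⁷ CFU/mL. Plates spot-inoculated at 10⁴ CFU/spot and incubated at 35–37 °C for 18 h. MIC taken as the lowest concentration with no visible growth. DMSO solvent control run at matching dilutions.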
For `COc1c(N2CCNC(C)C2)c(F)cc2c(=O)c(C(=O)O)cn(C3CC3)c12` (centres undefined) [GATIFLOXACIN], the MIC was 0.0625 µg/mL (≈ 0.166 µM).
Compound `COc1c(N2CCN(c3nnc(-c4ccc([N+](=O)[O-])s4)s3)C(C)C2)c(F)cc2c(=O)c(C(=O)O)cn(C3CC3)c12` (centres undefined) has an MIC of 1 µg/mL (≈ 1.7 µM).
For `COc1c(N2CCN(c3nnc(-c4ccccc4[N+](=O)[O-])s3)C(C)C2)c(F)cc2c(=O)c(C(=O)O)cn(C3CC3)c12` (centres undefined), the MIC was 16 µg/mL (≈ 27.6 µM).

Test system: Shigella flexneri
Test: Antibacterial activity against Shigella flexneri NCTC 8516 after 18 hrs by conventional agar dilution method
Type: functional
Settings: NCTC 8516, 18 h
Summary of the method: as §1
Work on `COc1c(N2CCNC(C)C2)c(F)cc2c(=O)c(C(=O)O)cn(C3CC3)c12` (centres undefined) [GATIFLOXACIN] yielded an MIC of 0.0625 µg/mL (≈ 0.166 µM).
For `COc1c(N2CCN(c3nnc(-c4ccc([N+](=O)[O-])s4)s3)C(C)C2)c(F)cc2c(=O)c(C(=O)O)cn(C3CC3)c12` (centres undefined), the MIC was 1 µg/mL (≈ 1.7 µM).
In the case of `COc1c(N2CCN(c3nnc(-c4ccccc4[N+](=O)[O-])s3)C(C)C2)c(F)cc2c(=O)c(C(=O)O)cn(C3CC3)c12` (centres undefined), the MIC is reported as 16 µg/mL (≈ 27.6 µM).

Test system: Klebsiella pneumoniae
Test: Antibacterial activity against Klebsiella pneumoniae ATCC 10031 after 18 hrs by conventional agar dilution method
Type: functional
Settings: ATCC 10031, 18 h
Summary of the method: as §1
For `COc1c(N2CCNC(C)C2)c(F)cc2c(=O)c(C(=O)O)cn(C3CC3)c12` (centres undefined) [GATIFLOXACIN], the MIC was 0.5 µg/mL (≈ 1.33 µM).
`COc1c(N2CCN(c3nnc(-c4ccc([N+](=O)[O-])s4)s3)C(C)C2)c(F)cc2c(=O)c(C(=O)O)cn(C3CC3)c12` (centres undefined) showed an MIC of 16 µg/mL (≈ 27.3 µM).
For `COc1c(N2CCN(c3nnc(-c4ccccc4[N+](=O)[O-])s3)C(C)C2)c(F)cc2c(=O)c(C(=O)O)cn(C3CC3)c12` (centres undefined), the MIC was 64 µg/mL (≈ 110 µM).

Test system: Serratia marcescens
Test: Antibacterial activity against Serratia marcescens PTCC 1111 after 18 hrs by conventional agar dilution method
Type: functional
Settings: PTCC 1111, 18 h
Summary of the method: as §1
Compound `COc1c(N2CCNC(C)C2)c(F)cc2c(=O)c(C(=O)O)cn(C3CC3)c12` (centres undefined) [GATIFLOXACIN] has an MIC of 0.5 µg/mL (≈ 1.33 µM).
Compound `COc1c(N2CCN(c3nnc(-c4ccc([N+](=O)[O-])s4)s3)C(C)C2)c(F)cc2c(=O)c(C(=O)O)cn(C3CC3)c12` (centres undefined) has an MIC of 8 µg/mL (≈ 13.6 µM).
Work on `COc1c(N2CCN(c3nnc(-c4ccccc4[N+](=O)[O-])s3)C(C)C2)c(F)cc2c(=O)c(C(=O)O)cn(C3CC3)c12` (centres undefined) yielded an MIC of 16 µg/mL (≈ 27.6 µM).

Test system: Pseudomonas aeruginosa
Test: Antibacterial activity against Pseudomonas aeruginosa ATCC 27853 after 18 hrs by conventional agar dilution method
Type: functional
Settings: ATCC 27853, 18 h
Summary of the method: as §1
For `COc1c(N2CCNC(C)C2)c(F)cc2c(=O)c(C(=O)O)cn(C3CC3)c12` (centres undefined) [GATIFLOXACIN], the MIC was 2 µg/mL (≈ 5.33 µM).
In the case of `COc1c(N2CCN(c3nnc(-c4ccc([N+](=O)[O-])s4)s3)C(C)C2)c(F)cc2c(=O)c(C(=O)O)cn(C3CC3)c12` (centres undefined), the MIC is reported as greater than 64 µg/mL.
With `COc1c(N2CCN(c3nnc(-c4ccccc4[N+](=O)[O-])s3)C(C)C2)c(F)cc2c(=O)c(C(=O)O)cn(C3CC3)c12` (centres undefined) the MIC was greater than 64 µg/mL.

Test system: not listed separately
Test: Cytotoxicity against mouse NIH/3T3 cells after 72 hrs by MTT assay
Type: cell-based
Settings: NIH3T3, 72 h
Summary of the method: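 Exponential-phase NIH/3T3 fibroblasts trypsinized and diluted in complete medium to 5 × 10⁴ cells/mL, then plated in 96-well plates. Serial compound dilutions added, each in triplicate, with cell-only wells as the viability control. Incubation 72 h, then MTT (5 mg/mL solution) added for 1 h and the medium replaced for colorimetric read-out.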
`COc1c(N2CCNC(C)C2)c(F)cc2c(=O)c(C(=O)O)cn(C3CC3)c12` (centres undefined) [GATIFLOXACIN] gave an IC50 of 596 µM.
In the case of `COc1c(N2CCN(c3nnc(-c4ccc([N+](=O)[O-])s4)s3)C(C)C2)c(F)cc2c(=O)c(C(=O)O)cn(C3CC3)c12` (centres undefined), the IC50 is reported as 243 µM.
Work on `COc1c(N2CCN(c3nnc(-c4ccccc4[N+](=O)[O-])s3)C(C)C2)c(F)cc2c(=O)c(C(=O)O)cn(C3CC3)c12` (centres undefined) yielded an IC50 of 168 µM.
